Key:
HCT-15 = assay: Cytotoxicity against human HCT15 cells after 48 hrs by SRB assay; assay type: functional, cell-based; conditions: HCT-15, 48 h
In short: (§1)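 SRB protein-staining microculture growth assay following the Monks method. Cells were detached with 0.1% (w/v) trypsin-EDTA, counted by hemocytometer and diluted in complete medium to 5 × 10⁴ cells/mL (K-562, MCF-7), 7.5 × 10⁴ cells/mL (U-251, PC-3) or 10 × 10⁴ cells/mL (HCT-15). DMSO stocks were tested at 100, 31, 10, 3.1 and 1. After 48 h, cells were fixed in situ with 50% TCA for 60 min at 4 °C. IC50 is the mean of three experiments.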

[1] = Inhibition of Marthasterias glacialis oocyte CDK1/Cyclin B
[2] = molecular target: Cyclin-dependent kinase 5/CDK5 activator 1 (Homo sapiens, UniProt Q00535); assay: Inhibition of recombinant CDK5/p25 expressed in Escherichia coli
Chain of Cyclin-dependent kinase 5/CDK5 activator 1 (Q00535 whole entry): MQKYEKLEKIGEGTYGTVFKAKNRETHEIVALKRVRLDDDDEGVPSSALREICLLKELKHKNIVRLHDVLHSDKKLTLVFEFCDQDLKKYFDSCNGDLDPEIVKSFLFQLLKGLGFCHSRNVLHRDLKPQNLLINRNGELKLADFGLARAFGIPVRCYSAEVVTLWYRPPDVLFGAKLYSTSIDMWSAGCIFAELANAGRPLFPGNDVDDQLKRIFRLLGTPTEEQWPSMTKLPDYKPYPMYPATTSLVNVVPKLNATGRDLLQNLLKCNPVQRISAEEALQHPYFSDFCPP
Chain of Cyclin-dependent kinase 5/CDK5 activator 1 (Q15078 whole entry, further chain): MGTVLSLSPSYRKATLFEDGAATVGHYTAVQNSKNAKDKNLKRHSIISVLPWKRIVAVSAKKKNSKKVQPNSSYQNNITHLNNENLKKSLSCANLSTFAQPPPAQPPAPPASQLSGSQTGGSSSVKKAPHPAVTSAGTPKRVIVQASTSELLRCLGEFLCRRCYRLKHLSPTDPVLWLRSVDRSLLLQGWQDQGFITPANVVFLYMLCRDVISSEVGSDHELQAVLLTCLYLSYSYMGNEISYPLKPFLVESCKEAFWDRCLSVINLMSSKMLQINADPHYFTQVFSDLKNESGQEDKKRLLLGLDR

[3] = molecular target: Glycogen synthase kinase-3 beta (Homo sapiens, UniProt P49841); assay: Inhibition of GSK3-beta expressed in Sf9 cells
Chain of Glycogen synthase kinase-3 beta (P49841 whole entry): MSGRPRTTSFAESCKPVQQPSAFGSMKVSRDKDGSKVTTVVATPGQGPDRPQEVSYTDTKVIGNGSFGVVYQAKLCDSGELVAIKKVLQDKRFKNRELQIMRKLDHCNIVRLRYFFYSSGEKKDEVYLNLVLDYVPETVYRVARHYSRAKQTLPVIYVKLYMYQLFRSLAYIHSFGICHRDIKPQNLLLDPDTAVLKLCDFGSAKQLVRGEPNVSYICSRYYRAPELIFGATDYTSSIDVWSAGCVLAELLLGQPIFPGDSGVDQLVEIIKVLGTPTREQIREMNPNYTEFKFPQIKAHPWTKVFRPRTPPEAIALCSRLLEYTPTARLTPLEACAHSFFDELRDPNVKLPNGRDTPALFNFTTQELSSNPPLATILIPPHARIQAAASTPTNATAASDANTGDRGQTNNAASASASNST

PC-3 = assay: Cytotoxicity against human PC3 cells after 48 hrs by SRB assay; assay type: functional, cell-based; conditions: PC-3, 48 h; in short: as §1
MCF7 = assay: Cytotoxicity against human MCF7 cells after 48 hrs by SRB assay; assay type: functional, cell-based; conditions: MCF7, 48 h; in short: as §1
K562 = assay: Cytotoxicity against human K562 cells after 48 hrs by SRB assay; assay type: functional, cell-based; conditions: K562, 48 h; in short: as §1
U-251 = assay: Cytotoxicity against human U251 cells after 48 hrs by SRB assay; assay type: functional, cell-based; conditions: U-251, 48 h; in short: as §1

IC50 [1] | IC50 [2] | IC50 [3] | Structure (SMILES) | IC50 (HCT-15) | IC50 (PC-3) | IC50 (MCF7) | IC50 (K562) | IC50 (U-251)
> 10 µM | > 10 µM | > 10 µM | CC1(C)CNC(=O)c2cc3n(c2C1)CCc1cc(Br)ccc1-3 | 25.6 µM | 33.6 µM | 43.1 µM | 36.1 µM | 18.1 µM
– | – | – | COc1ccc2c(c1)CCn1c-2cc2c1CC(C)(C)CNC2=O | > 100 µM | > 100 µM | > 100 µM | > 100 µM | > 100 µM
– | – | – | CC1(C)CNC(=O)c2cc(-c3ccc([N+](=O)[O-])cc3)n(-c3ccc(Cl)cc3)c2C1 | 20 µM | 17.4 µM | 51.7 µM | 15.1 µM | 28.8 µM
– | – | – | CC1(C)CNC(=O)c2cc3n(c2C1)CCc1cc(Cl)ccc1-3 | 39.6 µM | > 100 µM | > 100 µM | > 100 µM | > 100 µM
– | – | – | CC1(C)CNC(=O)c2cc3n(c2C1)CCc1ccccc1-3 | > 100 µM | > 100 µM | > 100 µM | > 100 µM | > 100 µM
– | – | – | CC1(C)CC(=O)c2cc3n(c2C1)CCc1cc(Br)ccc1-3 | 36 µM | 50.6 µM | 35 µM | 23.9 µM | 53.3 µM
– | – | – | COc1ccc2c(c1)CCn1c-2cc2c1CC(C)(C)CC2=O | > 100 µM | > 100 µM | > 100 µM | 57.5 µM | > 100 µM
– | – | – | CC1(C)CC(=O)c2cc3n(c2C1)CCc1cc(Cl)ccc1-3 | 24.8 µM | > 100 µM | 41.8 µM | 10.2 µM | > 100 µM
– | – | – | CC1(C)CNC(=O)c2cc(-c3ccc([N+](=O)[O-])cc3)n(-c3ccc(Br)cc3)c2C1 | > 100 µM | 21.1 µM | > 100 µM | > 100 µM | 25.6 µM
> 10 µM | > 10 µM | > 10 µM | CC1(C)CNC(=O)c2cc3n(c2C1)CCc1cc(F)ccc1-3 | > 100 µM | > 100 µM | 54.5 µM | 33.7 µM | > 100 µM
– | – | – | CC1(C)CC(=O)c2cc3n(c2C1)CCc1ccccc1-3 | > 100 µM | > 100 µM | > 100 µM | 36.8 µM | > 100 µM
> 10 µM | > 10 µM | > 10 µM | CC1(C)CNC(=O)c2cc3n(c2C1)CCc1cc([N+](=O)[O-])ccc1-3 | 29.5 µM | 25.8 µM | 43.1 µM | > 100 µM | > 100 µM
– | – | – | CC1(C)CC(=O)c2cc3n(c2C1)CCc1cc([N+](=O)[O-])ccc1-3 | 16.7 µM | > 100 µM | > 100 µM | 73.7 µM | > 100 µM
– | – | – | CC1(C)CC(=O)c2cc3n(c2C1)CCc1cc(F)ccc1-3 | 65.5 µM | > 100 µM | > 100 µM | 27.2 µM | > 100 µM
– | – | – | O=C1Cc2c([nH]c3ccc([N+](=O)[O-])cc23)-c2ccccc2N1 [ALSTERPAULLONE] | 0.62 µM | 1.12 µM | 1.24 µM | 1.58 µM | 0.68 µM
– | – | – | O=C1Cc2c([nH]c3ccc(Br)cc23)-c2ccccc2N1 [KENPAULLONE] | 23.9 µM | > 100 µM | > 100 µM | > 100 µM | > 100 µM

Reference: ChEMBL document CHEMBL1152758, “Synthesis and cytotoxic activity of new azepino[3',4':4,5]pyrrolo[2,1-a]isoquinolin-12-ones” (Bioorg Med Chem, 2009)
